This note sets out measurements from ChEMBL document CHEMBL1255535, “7-O-Arylmethylgalangin as a novel scaffold for anti-HCV agents” (Bioorg Med Chem Lett, 2010).

pEC50: −log10 of the molar value.

A short description of data set [1]: Selectivity index, ratio of CC50 for human Huh5-2 cells to EC50 for HCV. Set-up: species or system Huh-5-2. The method in brief: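 Selectivity index computed as CC50 (Huh-5-2 proliferation, WST-1, 3 days) divided by EC50 (replicon luciferase, 4 days), both from the same Huh-5-2 cell line.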
Another data set relates to Hepatitis C virus. The experiment in a line: Antiviral activity against HCV assessed as inhibition of viral replication by luciferase assay. It is filed as functional, organism-based, Hepacivirus hominis. An outline of the steps:
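Huh-5-2 replicon cells (5 × 10³/well) seeded in complete DMEM with G418, 24 h at 37 °C (5% CO2), then medium refreshed with G418 and compounds added from DMSO stock; 4 days at 37 °C; luciferase activity read by Steady-Glo. EC50 = concentration inhibiting HCV RNA replication by 50%, averaged from triplicate determinations; IFN-α as positive control.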

A short description of data set [2]: Cytotoxicity against human Huh5-2 cells after 3 days by WST-1 assay. In kind it is cell-based, Huh-5-2. The method in brief:
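Huh-5-2 cells seeded at 5 × 10³/well in complete DMEM with G418; serial compound dilutions in DMEM without G418 added 24 h later; cells proliferated 3 days at 37 °C; cell number by WST-1. CC50 = concentration reducing cell proliferation by 50%.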
On the technique in general: Tetrazolium assays rely on reduction of a dye to a coloured formazan, in cell work by metabolically active cells.

Broadly, the pEC50 is the EC50 on a negative log10 scale, so that one unit is a factor of ten. As usually defined, the CC50 is the concentration at which the toxic effect on the cells reaches its halfway point. A high value points to better tolerance by the cells. On to `O=c1c(O)c(-c2ccccc2)oc2cc(OCc3ccc([N+](=O)[O-])cc3)cc(O)c12`, for which, in data set [1], the “Selectivity Index” value was 9.3. In the data set with Hepatitis C virus, the pEC50 is 5.00. In data set [2], this compound displayed a CC50 at 72 h of 93 µM.
With `O=c1c(O)c(-c2ccccc2)oc2cc(OCc3cccc(Cl)c3)cc(O)c12`, the pEC50 in the data set on Hepatitis C virus was 4.66. The compound further gave a CC50 at 72 h in data set [2] of over 100 µM.
As to `N#Cc1ccc(COc2cc(O)c3c(=O)c(O)c(-c4ccccc4)oc3c2)cc1`, in data set [1], the “Selectivity Index” value was determined as 4.9. Moreover, the pEC50 in the data set with Hepatitis C virus was 4.72. Half-maximal cytotoxicity in data set [2] (CC50 at 72 h) was put at 94 µM.
Take `O=c1c(O)c(-c2ccccc2)oc2cc(OCc3ccccc3Cl)cc(O)c12`: the pEC50 in the data set with Hepatitis C virus is 4.52. The compound further had a CC50 at 72 h in data set [2] of over 100 µM.
In the case of `O=c1c(O)c(-c2ccccc2)oc2cc(OCc3cccc(Br)c3)cc(O)c12`, the negative logarithm of the EC50 (pEC50) in the data set on Hepatitis C virus is 4.43. In data set [2], this compound had a CC50 at 72 h of over 100 µM.
`O=c1c(O)c(-c2ccc(C(F)(F)F)cc2)oc2cc(OCc3ccc(Cl)cc3)cc(O)c12`: the “Selectivity Index” value in data set [1] is given as 24.3. In addition, the negative-log EC50 (pEC50) in the data set on Hepatitis C virus is 5.52. Besides, the 50% cytotoxic concentration (CC50) at 72 h in data set [2] is 73 µM.
Take `COc1ccccc1COc1cc(O)c2c(=O)c(O)c(-c3ccccc3)oc2c1`: in the data set with Hepatitis C virus, the pEC50 was 4.28. In addition, the 50% cytotoxic concentration (CC50) at 72 h in data set [2] is over 100 µM.
`N#Cc1ccc(-c2oc3cc(OCc4ccc(Cl)cc4)cc(O)c3c(=O)c2O)cc1`: the “Selectivity Index” value in data set [1] turned out to be 74.4. Moreover, the pEC50 with Hepatitis C virus is 6.05. Further, the 50% cytotoxic concentration (CC50) at 72 h in data set [2] was found to be 67 µM.
With `O=c1c(O)c(-c2ccccc2)oc2cc(OCc3ccc(Br)cc3)cc(O)c12`, in the data set on Hepatitis C virus, the negative logarithm of the EC50 (pEC50) was 5.22. Moreover, the CC50 at 72 h in data set [2] is over 100 µM.
Consider `COc1cccc(COc2cc(O)c3c(=O)c(O)c(-c4ccccc4)oc3c2)c1`, for which the pEC50 in the data set on Hepatitis C virus is 4.82. The compound also showed a CC50 at 72 h in data set [2] of over 100 µM.
Turning to `O=c1c(O)c(-c2ccccc2)oc2cc(OCc3ccc(Cl)cc3)cc(O)c12`, the negative-log EC50 (pEC50) in the data set with Hepatitis C virus was 5.10. Besides, the CC50 at 72 h in data set [2] is over 100 µM.
The matching figures for `O=c1c(O)c(-c2ccccc2)oc2cc(OCc3ccccc3Br)cc(O)c12`: 5.00 and over 100 µM.
Take `N#Cc1cccc(COc2cc(O)c3c(=O)c(O)c(-c4ccccc4)oc3c2)c1`: in data set [1], the “Selectivity Index” value was 24. The pEC50 with Hepatitis C virus was 5.52. In data set [2], this compound registered a cytotoxic concentration (CC50) at 72 h of 72 µM.
`O=c1c(O)c(-c2ccccc2)oc2cc(OCc3ccccc3[N+](=O)[O-])cc(O)c12`: the “Selectivity Index” value in data set [1] is reported as 1.3. The negative-log EC50 (pEC50) in the data set on Hepatitis C virus is 4.60. Besides, it took 32 µM to reach half-maximal cytotoxicity in data set [2] (CC50 at 72 h).
The matching figures for `Cc1cccc(COc2cc(O)c3c(=O)c(O)c(-c4ccccc4)oc3c2)c1`: 1.3, 4.57 and 35 µM.
On the same counts, the results for `N#Cc1ccccc1COc1cc(O)c2c(=O)c(O)c(-c3ccccc3)oc2c1` are 0.6, 4.41 and 22 µM.
On to `COc1ccc(-c2oc3cc(OCc4ccc(Cl)cc4)cc(O)c3c(=O)c2O)cc1`, for which the “Selectivity Index” value in data set [1] turned out to be 10.7. Further, the pEC50 in the data set with Hepatitis C virus was 5.22. Further, in data set [2], the midpoint of cytotoxicity, the CC50 at 72 h, lay at 64 µM.
On the same counts, the results for `Cc1ccc(COc2cc(O)c3c(=O)c(O)c(-c4ccccc4)oc3c2)cc1` are 14.7, 5.22 and 88 µM.
As to `O=c1c(O)c(-c2ccccc2)oc2cc(OCc3cccc([N+](=O)[O-])c3)cc(O)c12`, the “Selectivity Index” value in data set [1] was 38. The negative logarithm of the EC50 (pEC50) in the data set with Hepatitis C virus was 5.70. Half-maximal cytotoxicity in data set [2] (CC50 at 72 h) was put at 76 µM.
The matching figures for `Cc1ccccc1COc1cc(O)c2c(=O)c(O)c(-c3ccccc3)oc2c1`: 2.4, 5.15 and 17 µM.
Take `COc1ccc(COc2cc(O)c3c(=O)c(O)c(-c4ccccc4)oc3c2)cc1`: the negative-log EC50 (pEC50) in the data set on Hepatitis C virus is 4.42. Moreover, the 50% cytotoxic concentration (CC50) at 72 h in data set [2] was over 100 µM.
In the case of `O=C(O)/C(O)=C/C(=O)c1cccc(NCc2ccc(Cl)cc2)c1`, the pEC50 in the data set on Hepatitis C virus is 6.09.
